Measurements gathered from unrelated publications.
Each line is one published result; the experiments were not run side by side.
Read-out: cell growth or viability

Compound | cell line | assay | conditions | IC50 [nM]
COc1cc2c3c(n(CCCNC(C)C)c(=O)c2cc1OC)-c1nc2c(cc1C3=O)OCO2 | MOLT-4 | MTS | 72 h | 19
CN1CCC(NC(=O)c2ccc(-c3cc(C4CC4)c4oc5c(c4c3)CCN(C(=O)/C=C/c3ccc(N)nc3)C5)nn2)C(F)(F)C1 (stereo not shown) | MIA PaCa-2 | CCK-8 | 72 h | 1900
COc1cc2c3c(n(CCCN4CCOCC4)c(=O)c2cc1OC)-c1nc2c(cc1C3=O)OCO2 | MOLT-4 | MTS | 72 h | 113
Cc1sc2c(c1C)C(c1ccc(Cl)cc1)=N[C@@H](CC(=O)NCCCCCCCCNC(=O)COc1cccc3c1C(=O)N(C1CCC(=O)NC1=O)C3=O)c1nnc(C)n1-2 (stereo partly shown) | Jurkat | ATP luminescence | 72 h | 39
C=C(F)C(=O)N1CCN(c2nc(OC[C@@H]3CCCN3C)nc3c2CCN(c2cccc4cccc(Cl)c24)C3)C[C@@H]1CC#N | MIA PaCa-2 | ATP luminescence | – | 56.5
Nc1ccc(/C=C/C(=O)N2CCc3c(oc4c(-c5ccc(F)cc5)cc(-c5ncc(C(=O)N6CCC(F)(F)CC6)cn5)cc34)C2)cn1 | MIA PaCa-2 | CCK-8 | 72 h | 4460
C[C@H](CCC(=O)O)[C@H]1CC[C@H]2[C@@H]3CC[C@@H]4C[C@H](O)CC[C@]4(C)[C@H]3CC[C@]12C | LNCaP | MTT | 72 h | 66000
COc1ccc(-c2cc(C(=O)Nc3ccccc3)c3cc(-c4cccs4)ccc3n2)cc1 | MIA PaCa-2 | MTT | 48 h | > 50000
COc1cc2c3c(n(CCCNCCO)c(=O)c2cc1OC)-c1nc2c(cc1C3=O)OCO2 | MOLT-4 | MTS | 72 h | 12
CC1(C)CCC(c2ccc(Cl)cc2)=C(CN2CCN(c3ccc(C(=O)NS(=O)(=O)c4ccc(N[C@H](CCN5CCOCC5)CSc5ccccc5)c(S(=O)(=O)C(F)(F)F)c4)cc3)CC2)C1 | human Platelet | MTS | 24 h | 6.4
COc1cc([C@@H]2c3cc4c(cc3[C@@H](O[C@@H]3O[C@@H]5CO[C@@H](C)O[C@H]5[C@H](O)[C@H]3O)[C@H]3COC(=O)[C@H]23)OCO4)cc(OC)c1O | T47D | MTT | 48 h | 79000
COc1ccc(F)cc1-c1ccc2nc(-c3ccccc3)cc(C(=O)Nc3ccccc3)c2c1 | MIA PaCa-2 | MTT | 48 h | > 50000
C=CC(=O)N1CCN(c2nc(=O)n(-c3c(C)ccnc3C(C)C)c3nc(-c4c(O)cccc4F)c(F)cc23)[C@@H](C)C1 | SW837 | ATP luminescence | – | 46.3
COc1ccc(-c2cc(C(=O)Nc3ccccc3)c3cc(-c4ccc(Cl)cc4)ccc3n2)cc1 | MIA PaCa-2 | MTT | 48 h | > 50000
Nc1ccc(/C=C/C(=O)N2CCc3c(oc4c(-c5ccc(F)cc5)cc(-c5ccc(C(=O)N6CCOCC6)nn5)cc34)C2)cn1 | MIA PaCa-2 | CCK-8 | 72 h | 460
CCNCCCn1c2c(c3cc(OC)c(OC)cc3c1=O)C(=O)c1cc3c(nc1-2)OCO3 | KMS-27 | MTS | 72 h | 141
COc1ccc(-c2cc(C(=O)Nc3ccccc3)c3cc(-c4cc(F)ccc4OC)ccc3n2)cc1 | MIA PaCa-2 | MTT | 48 h | > 50000
COc1cc2c3c(n(CCCn4ccnc4)c(=O)c2cc1OC)-c1nc2c(cc1C3=O)OCO2 | MOLT-4 | MTS | 72 h | 43
COc1ccc(-c2cc(C(=O)Nc3ccccc3)c3cc(-c4cc(C)ccc4F)ccc3n2)cc1 | MIA PaCa-2 | MTT | 48 h | > 50000
